Assay results of several laboratories.
Lines come from different studies, so protocols differ.
Observed: cell growth or viability

Structure (SMILES) | cell line | assay | setting | endpoint | value
NC(=O)C1CCCN1C(=O)Nc1ccccc1/N=c1\cc(-c2ccc3c(c2)OCCO3)oc2cc(F)ccc12 (stereo not drawn) | HCT-116 | CCK-8 | 1 µM | inhibition | 13.6%
O=C(NCc1cn(Cc2ccc(Br)cc2)nn1)Nc1ccc(Cl)cc1 | PC-9 | CCK-8 | 20 µM, 72 h | viability | 111%
COc1ccc(NC(=O)Nc2ccc(-c3cn(Cc4cccc(Cl)c4)nn3)cc2)cc1 | PC-9 | CCK-8 | 50 µM, 72 h | viability | 90.4%
CCCCCCCCCCCCCCCCCCOc1cccc(CC(=O)OCC[N+]2(C)CCCC2)c1 | EKVX | SRB | 10 µM | inhibition | 1.14%
O=C(Nc1cccc(C(F)(F)F)c1)Nc1nc2cc(-c3ccc4ncn(CCN5CCOCC5)c(=O)c4c3)ccc2s1 | PC-9 | MTT | 72 h | IC50 | > 20 µM
CCCCCCCCCCCCCCCCCCOc1ccc(CC(=O)OCC[N+]2(C)CCCCC2)cc1 | EKVX | SRB | 10 µM | inhibition | 2.11%
Cc1nc(NC(=O)N2CCC[C@H]2C(N)=O)sc1-c1ccnc(C(C)(C)C(F)(F)F)c1 | KYSE-510 | ATP luminescence | 5 days | EC50 | 1500 nM
COc1ccc(NC(=O)Nc2cccc(-c3cn(Cc4ccc(Br)cc4)nn3)c2)cc1 | PC-9 | CCK-8 | 50 µM, 72 h | viability | 90.3%
O=C(Nc1ccccc1/N=c1\cc(-c2ccc3c(c2)OCO3)oc2ccccc12)N1CCOCC1 | HCT-116 | CCK-8 | 1 µM | inhibition | 11.2%
COc1ccc(NC(=O)NCc2cn(Cc3ccccc3C)nn2)cc1 | PC-9 | CCK-8 | 50 µM, 72 h | viability | 109%
CCCCCCCCCCCCCCCCCCOc1cccc(CC(=O)OCCC[N+](C)(C)C)c1 | EKVX | SRB | 10 µM | inhibition | 4.64%
COc1ccc(NC(=O)Nc2cccc(-c3cn(Cc4ccc(Cl)cc4)nn3)c2)cc1 | PC-9 | CCK-8 | 20 µM, 72 h | viability | 147%
O=C(NCCc1ccccc1)Nc1nc2cc(-c3ccc4ncn(CCN5CCOCC5)c(=O)c4c3)ccc2s1 | PC-9 | MTT | 72 h | IC50 | 8.14 µM
O=C(Nc1ccc(-c2cn(Cc3ccc(Br)cc3)nn2)cc1)Nc1ccccc1Br | PC-9 | CCK-8 | 20 µM, 72 h | viability | 85%
O=C(Nc1cccc(F)c1)Nc1nc2cc(-c3ccc4ncn(CCN5CCOCC5)c(=O)c4c3)ccc2s1 | PC-9 | MTT | 72 h | IC50 | > 20 µM
COc1ccc(NC(=O)Nc2cccc(-c3cn(Cc4cccc(Cl)c4)nn3)c2)cc1 | PC-9 | CCK-8 | 50 µM, 72 h | viability | 136%
O=C(Nc1ccc(Cl)cc1)Nc1cccc(-c2cn(Cc3cccc(Cl)c3)nn2)c1 | PC-9 | CCK-8 | 50 µM, 72 h | viability | 118%
C[C@H](Nc1ccc2c(c1)OCCn1cc(N3C(=O)OC[C@H]3C(F)F)nc1-2)C(N)=O | SK-OV-3 | ATP luminescence | 5 days | EC50 | 57.4 nM
O=C(Nc1cccc(-c2cn(Cc3ccc(Cl)cc3)nn2)c1)Nc1ccccc1Br | PC-9 | CCK-8 | 20 µM, 72 h | viability | 130%
N[C@@H](CO)C(=O)Nc1ccccc1/N=c1\cc(-c2ccc3c(c2)OCO3)oc2ccccc12 | HCT-116 | CCK-8 | 1 µM | inhibition | 12.2%
CCCCCCCCCCCCCCCCCCOc1ccccc1CC(=O)OCC[N+](C)(C)C | EKVX | SRB | 10 µM | inhibition | 53.1%

Structure (SMILES) | cell line | assay | setting | endpoint | value
NCCC(=O)Nc1ccccc1/N=c1\cc(-c2ccc3nc(N)oc3c2)oc2ccc(O)cc12 | HCT-116 | CCK-8 | 1 µM | inhibition | 15%
O=C(NCc1cn(Cc2cccc(Cl)c2)nn1)Nc1ccc(Cl)cc1 | PC-9 | CCK-8 | 20 µM, 72 h | viability | 90.9%
CCCCCCCCCCCCCCCCCCOc1cccc(CC(=O)OCC[N+](C)(C)C)c1 | EKVX | SRB | 10 µM | inhibition | 1.89%
NCC(=O)Nc1ccccc1/N=c1\cc(-c2ccc3c(c2)OCCO3)oc2ccccc12 | HCT-116 | CCK-8 | 1 µM | inhibition | 16.4%
O=C(Nc1ccc(F)cc1)Nc1nc2cc(-c3ccc4ncn(Cc5ccccc5)c(=O)c4c3)ccc2s1 | PC-9 | MTT | 72 h | IC50 | 7.3 µM
O=C(Nc1ccc(-c2cn(Cc3ccc(Cl)cc3)nn2)cc1)Nc1ccccc1Br | PC-9 | CCK-8 | 20 µM, 72 h | viability | 98.3%
COc1ccc2/c(=N/c3ccccc3NC(=O)N3CCOCC3)cc(-c3ccc4c(c3)OCCO4)oc2c1 | HCT-116 | CCK-8 | 1 µM | inhibition | 11.6%
O=C(Nc1cc(C(F)(F)F)cc(C(F)(F)F)c1)Nc1nc2cc(-c3ccc4ncn(Cc5ccccc5)c(=O)c4c3)ccc2s1 | PC-9 | MTT | 72 h | IC50 | > 20 µM
COc1ccc2/c(=N/c3ccccc3NC(=O)[C@H](C)N)cc(-c3ccc4c(c3)OCCO4)oc2c1 | HCT-116 | CCK-8 | 1 µM | inhibition | 16.5%
CCCCCCCCCCCCCCCCCCOc1cccc(CC(=O)OCC[N+](CC)(CC)CC)c1 | EKVX | SRB | 10 µM | inhibition | 22.3%
NCC(=O)Nc1ccccc1/N=c1\cc(-c2ccc3c(c2)OCO3)oc2c(N)cccc12 | HCT-116 | CCK-8 | 1 µM | inhibition | 14.3%
COc1ccc(NC(=O)NCc2cn(Cc3ccc(Br)cc3)nn2)cc1 | PC-9 | CCK-8 | 50 µM, 72 h | viability | 143%
N#CCCN(C(=O)CCl)c1ccc2c(c1)OCCN2CC(=O)N1CCC(C(=O)Nc2ccc(C(=O)NCCCCCCC(=O)NO)cc2)CC1 | U-87 MG | MTT | – | EC50 | > 50000 nM
COc1cccc(NC(=O)Nc2nc3cc(-c4ccc5ncn(Cc6ccccc6)c(=O)c5c4)ccc3s2)c1 | PC-9 | MTT | 72 h | IC50 | > 20 µM
CCCCCCCCCCCCCCCCCCOc1ccccc1CC(=O)OCC[N+]1(C)CCOCC1 | EKVX | SRB | 10 µM | inhibition | 13.3%
COc1ccc(NC(=O)Nc2cccc(-c3cn(Cc4ccccc4C)nn3)c2)cc1 | PC-9 | CCK-8 | 20 µM, 72 h | viability | 121%
Cc1nc(Nc2ncc(C(=O)Nc3c(C)cccc3Cl)s2)cc(N2CC[C@H](O)C2)n1 | Raji | ATP luminescence | 10 µM, 72 h | inhibition | -2%
O=C(Nc1ccc(Cl)cc1)Nc1cccc(-c2cn(Cc3ccc(Cl)cc3)nn2)c1 | PC-9 | CCK-8 | 50 µM, 72 h | viability | 110%
CCCS(=O)(=O)Oc1cc(C=NNC(=O)c2nc3ccccc3s2)ccc1OC | HCT-116 | MTT | 100 µM, 48 h | cell death | 42.7%
O=C(Nc1ccc(Cl)cc1)Nc1cccc(-c2cn(Cc3cccc(Br)c3)nn2)c1 | PC-9 | CCK-8 | 50 µM, 72 h | viability | 92.9%
O=C(Nc1ccc(Cl)cc1)Nc1ccc(-c2cn(Cc3cccc(Cl)c3)nn2)cc1 | PC-9 | CCK-8 | 50 µM, 72 h | viability | 76.4%
